Shown are actives, neighbours in structure and some others; about 3.5% of the full set was active somewhere.
ERAP1 HTS inh: blocks human ERAP1 aminopeptidase activity | recombinant ERAP1, Leu-AMC fluorescence, 60 min | inhibition, % at 10.7 µM | hit rate 0.15% among 340,000;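 active = mean replicate inhibition of at least 30%, or all replicates individually reaching that 30% level; inactive = mean below 30% and not every replicate reaching it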
esBAF inh: blocks esBAF chromatin remodeling in mouse ES cells | Bmi1-luciferase knock-in reporter, 24 h; 100% = twice the neutral-well signal | reporter increase, % at 12.5 µM | hit rate 2% among 350,000 | AID 602393; in the data active = activation above about 40%;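 also: a rise in the Bmi1 reporter signal indicates esBAF inhibition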
Wnt act: activates Wnt/beta-catenin signaling in a reporter cell assay | activator, plate reader | activation, % at 9.35 µM | hit rate 1.2% among 300,000; in the data active = activation above about 30%, passing the limit was not always enough
MITF act: increases MITF-driven TRPM1 promoter luciferase signal. SK-MEL-5 TRPM1-promoter luciferase, 24 h; % of positive control, neutral wells = 0. hit rate 0.75% among 300,000. activation, % at 12.5 µM;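 active = mean activation of at least 80% with every replicate also reaching 80%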
Env fusion inh: HIV envelope-mediated fusion inhibition; HeLa-JRFL Env/CEM21 cell fusion, luciferase; inhibition, % at 12.3 µM; hit rate 1.1% among 360,000;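 active = mean replicate inhibition score of at least 50 and every replicate individually at or above 50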
Cneo AK release: causes C. neoformans cell lysis; adenylate kinase release luminescence, 4 h; normalised: neutral wells 0, clomiphene wells 100; lysis activity, % at 15 µM; hit rate 0.2% among 360,000; AID 651654;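 active = mean lysis activity across replicates of at least 80%, whatever share of replicates individually reach that level; inactive = mean lysis activity below 80%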
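Test system: log-phase Cryptococcus neoformans yeast cells; Quantity: yeast cell density of 5 × 10^6 cells/mL; Buffer or medium: YPD; Doses: single compound concentration per well; Timing: 4 h at 37 °C static, read 1 h later; Measured by: AK luminescence; Read-out basis: lysis from increased AK signal; Control set: Clomiphene as positive control.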
Of the large screens only hits and unclear results are named; the others gave an inactive call; [ ] = dose if it differs, or a comment.

C[C@H]1CN([C@@H](C)CO)C(=O)c2cc(NS(=O)(=O)c3ccc(Cl)cc3)ccc2O[C@H]1CN(C)S(=O)(=O)c1cccs1	none (no result: Wnt act, MITF act)
CC1=NN(C(N)=S)C(=O)C1N=Nc1cccc(Cl)c1C (stereo unspecified)	esBAF inh 50.7 (no result: MITF act)
COc1ccc(/C=C/C(=O)OCC(=O)c2ccc3c(c2)NC(=O)CO3)cc1	none (no result: ERAP1 HTS inh)
O=C1C(=Cc2ccccn2)CCc2ccccc21	esBAF inh 63.7, Wnt act inconclusive (no result: MITF act)
COc1ccc(CN(C)C[C@@H]2OCCCC[C@H](C)Oc3ccc(NC(=O)Nc4cccc5ccccc45)cc3C(=O)N([C@H](C)CO)C[C@H]2C)cc1	none (no result: Wnt act, MITF act)
C[C@H]1CN([C@@H](C)CO)C(=O)c2cc(/C=C/c3ccccc3)cnc2O[C@@H]1CN(C)C(=O)c1ccc2c(c1)OCO2	none (no result: Wnt act, MITF act)
COc1ccc(NC(=O)N(C)C[C@@H]2OCCCC[C@H](C)Oc3ccc(NS(=O)(=O)c4ccc(Cl)cc4)cc3C(=O)N([C@H](C)CO)C[C@H]2C)cc1	none (no result: Wnt act, MITF act)
CC1(Cc2ccccc2OC(F)(F)F)C(=O)Nc2ccc(-c3ccsc3)cc21 (stereo unspecified)	Env fusion inh 71.1 (no result: MITF act)
COc1cccc(/C=C/C(=O)NNC(=O)c2ccccc2)c1OC	Wnt act 34 (no result: esBAF inh, Cneo AK release)
Cc1noc(C)c1NC(=O)Nc1ccc2c(c1)CC(=O)N([C@H](C)CO)C[C@H](C)[C@@H](CN(C)S(=O)(=O)c1cccs1)O2	none (no result: Wnt act, MITF act)
Fc1ccc(-[n+]2nc(Nc3ccccc3)sc2-c2c(Cl)cccc2Cl)cc1	none
CCC[N+](C)(C)C(C)C(OC(C)=O)c1ccccc1 (stereo unspecified)	ERAP1 HTS inh 41 (no result: esBAF inh, MITF act)
OCc1cc(Br)ccc1OCc1nc2ccccc2s1	esBAF inh 77.3 (no result: Wnt act, Env fusion inh)
Cc1ccc(/C=C/C(=O)N2CCc3ccccc3C2)cc1	esBAF inh 48.4 (no result: ERAP1 HTS inh, Env fusion inh)
CCCc1cc(C(=O)N/N=C/c2cccn2C)cs1	esBAF inh 53.5
CC1=NN(C(N)=S)C(=O)C1N=Nc1ccc(Cl)cc1 (stereo unspecified)	none
C[C@@H]1CN([C@H](C)CO)C(=O)c2cc(NC(=O)Nc3ccccc3)ccc2O[C@@H](C)CCCCO[C@@H]1CN(C)Cc1ccc(C(F)(F)F)cc1	Env fusion inh 58.4[16.7 µM] (no result: ERAP1 HTS inh, Wnt act, MITF act)
CC(C)(C)c1ccc(C(=O)N2CCCC2)s1	esBAF inh 47 (no result: ERAP1 HTS inh)
O=C(c1ccc(F)cc1)n1ccc(-c2cnc(-c3ccccc3)s2)n1	none (no result: ERAP1 HTS inh, Wnt act, Env fusion inh)
CS(=O)(=O)c1ccc2nc(NC(=O)c3cc4ccccc4o3)sc2c1	esBAF inh 67 (no result: ERAP1 HTS inh)
COc1ccc(S(=O)(=O)Nc2ccc3c(c2)C(=O)N([C@H](C)CO)C[C@H](C)[C@@H](CN(C)Cc2ccc(Cl)c(Cl)c2)OCCCC[C@@H](C)O3)cc1	none (no result: esBAF inh, Wnt act, MITF act, Env fusion inh, Cneo AK release)
CC1(C)CC(=O)C2=C(C1)N(c1ccc(F)cc1)C(=O)CC2c1cccnc1 (stereo unspecified)	none
Cc1c(C(=O)N(CCO)Cc2ccccc2)oc2c(F)cccc12	esBAF inh 59.0 (no result: MITF act)
CCNC(=O)C[C@@H]1CC[C@@H]2[C@@H](COc3ccc(NC(=O)Cc4cccs4)cc3C(=O)N2C)O1	Env fusion inh 74.8[16.7 µM] (no result: Wnt act, MITF act)
O=C(C[C@H]1C[C@@H]2c3cc(NC(=O)C4CCOCC4)ccc3O[C@@H]2[C@@H](CO)O1)NCc1cc(F)ccc1F	none (no result: Wnt act, MITF act)
COc1ccc(C2=Nn3c(nnc3-c3ccccc3F)SC2)cc1OC1CCOC1 (stereo unspecified)	none
C[C@@H]1CN([C@H](C)CO)C(=O)c2cc(NC(=O)Nc3ccccc3)ccc2O[C@H]1CN(C)C	none (no result: Wnt act, MITF act)
O=C(c1ccccc1)C1OC1C(=O)c1ccccc1 (stereo unspecified)	esBAF inh 53
COc1ccc(OCC(=O)N2CCc3ccccc32)c([N+](=O)[O-])c1	esBAF inh 54.0 (no result: MITF act)
COc1ccc(C[C@H]2CCn3cc(nn3)COC[C@@H](C(C)C)NC2=O)cc1	none (no result: esBAF inh, Wnt act, MITF act)
COCCCn1c(C(=O)N2CCOCC2)cc2c(=O)n3ccccc3nc21	ERAP1 HTS inh 54
COC(=O)C[C@H]1CC[C@@H](N)[C@H](CO)O1	none (no result: Wnt act, MITF act)
Cc1ccc(C2CCN(C(=O)Nc3ccc(F)cc3)C2)cc1 (stereo unspecified)	esBAF inh 63, MITF act 95
CC(=O)N(Cc1ccc(F)cc1)C1=C(NCCc2ccccc2)C(=O)c2ccccc2C1=O	Env fusion inh 84.1 (no result: ERAP1 HTS inh)
O=C(/C=C/c1ccccc1Cl)Nc1cccnc1	none

Source: PubChem
